In data set [1] the target is T1, Glucocerebrosidase (GC) (Homo sapiens, UniProt P04062, R534H).
T1 sequence (P04062 40-536 R534H): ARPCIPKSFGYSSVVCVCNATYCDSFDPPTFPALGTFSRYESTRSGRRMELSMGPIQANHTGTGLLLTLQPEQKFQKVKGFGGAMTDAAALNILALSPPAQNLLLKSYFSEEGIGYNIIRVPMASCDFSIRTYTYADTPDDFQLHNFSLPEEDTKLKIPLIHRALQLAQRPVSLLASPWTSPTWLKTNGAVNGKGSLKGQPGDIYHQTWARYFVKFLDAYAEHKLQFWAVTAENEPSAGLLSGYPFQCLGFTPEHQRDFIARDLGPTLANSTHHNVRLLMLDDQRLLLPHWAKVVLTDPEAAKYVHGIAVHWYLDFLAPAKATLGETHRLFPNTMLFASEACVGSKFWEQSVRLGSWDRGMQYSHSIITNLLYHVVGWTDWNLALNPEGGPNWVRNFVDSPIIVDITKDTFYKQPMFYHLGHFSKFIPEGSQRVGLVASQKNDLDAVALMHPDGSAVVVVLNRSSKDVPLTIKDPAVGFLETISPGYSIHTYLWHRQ
Description: "blue" GC enzyme kinetic assay, 384-well. The class given is biochemical. Particulars: substrate of "blue" assay, 1.9 nM enzyme. The method in brief: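 384-well format. 1.9 nM GC in pH 5.9 buffer (50 mM citric acid, 176 mM K2HPO4, 0.01% Tween-20, 10 mM sodium taurocholate). Reaction started with 4MU-β-Glc at final 3000–23.4 μM (1:2 series, eight levels), run at RT. Separate plates were stopped with 1 M NaOH/1 M glycine pH 10 at 2, 4, 6, 8, 10 and 12 min and read at 440 nm. Product was quantified from a 4-methylumbelliferone standard curve.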

Data set [2] addresses T1, Glucocerebrosidase (GC). Briefly: Res-β-Glc. The data set is classed as biochemical.
In data set [3] the target is T1, Glucocerebrosidase (GC). Briefly: 4MU-β-Glc. The data set is classed as biochemical. Particulars: read-out: IC50 in the "blue" GC assay; known GC inhibitors; 800 μM 4MU-β-Glc, 1.9 nM enzyme.
The conditions of data set [4]: CBE solutions in DMSO left at RT for more than a few hours (data not shown).
Data set [5] addresses T1, Glucocerebrosidase (GC). Description: "red" GC enzyme kinetic assay, 384-well. The data set is classed as biochemical. Particulars: substrate of "red" assay, 1.9 nM enzyme. In short, it runs like this: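 Kinetics were run in 384-well plates with 1.9 nM GC in pH 5.9 citrate/K2HPO4 buffer containing 0.01% Tween-20 and 10 mM sodium taurocholate. Res-β-Glc was added at final 100, 60, 40, 20, 10, 5 and 2.5 μM at RT, with no stop step. One plate was read continuously for 610 nm emission at 2 min intervals. Product was converted using a resorufin standard curve in assay buffer.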

Where [6] appears, read: varied substrate concentrations.

The Vmax is the rate approached at saturating substrate. By Km is commonly meant the substrate concentration at which the rate is half of its maximum. Consider `Cc1cc(=O)oc2cc(O[C@@H]3O[C@H](CO)[C@@H](O)[C@H](O)[C@H]3O)ccc12` [4MU-β-Glc, 4-methylumbelliferyl β-D-glucopyranoside], for which, in data set [1], the Vmax is on record as 1.56 pmol/min. Besides, the Km in data set [1] (setting [6]) came to 768 µM.

The term IC50 denotes the concentration that inhibits the measured activity by half. For `O[C@H]1[C@H](O)[C@@H](O)[C@@H]2O[C@@H]2[C@@H]1O` [CBE, Conduritol β-epoxide], the IC50 in data set [2] (read-out: IC50 in the "red" GC assay, known GC inhibitors, 30 μM Res-β-Glc, 1.9 nM enzyme) was 13 µM; in data set [3], 15.4 µM. For the same molecule, the “shift of IC50 value” in data set [4] is 2- to 10 fold.

Consider `N.N.[Cl][Pt][Cl]` [Cisplatin], for which, in data set [2] (neat samples of primary hits, "red" GC enzyme assay), the “GC inhibitory activity on hit confirmation” value was “inactive”.

In the case of `O=c1ccc2nc3ccc(O[C@@H]4O[C@H](CO)[C@@H](O)[C@H](O)[C@H]4O)cc3oc-2c1` [Res-β-Glc, Resorufin β-D-glucopyranoside], the Vmax in data set [5] came out at 7.11 pmol/min. In addition, in data set [5] (setting [6]), the Km amounted to 33 µM.

As to `CN[C@@H](C)[C@H](O)c1ccccc1` [compound 1, (-)-Ephedrine hemisulfate], half-maximal inhibition in data set [2] (IC50) was put at 0.79 µM.

For the molecule `O=C(/C=C/c1ccc(O)cc1)c1ccc(O)cc1O` [compound 2, Isoliquiritigenin], in data set [2], the IC50 came to 2.57 µM.

As for `CC[N+](CC)(CC)CCOc1cccc(OCC[N+](CC)(CC)CC)c1OCC[N+](CC)(CC)CC` [compound 3, Gallamine triethiodide], half-maximal inhibition in data set [2] (IC50) required 3.59 µM.

Molecule `C[N+]1(C)CCN(c2ccccc2)CC1` [compound 6, 1,1-Dimethyl-4-phenyl-piperazinium iodide] had an IC50 in data set [2] of 6.8 µM.

On to `O=c1c2ccccc2[se]n1-c1ccccc1` [compound 10, Ebselen], for which, in data set [2], the IC50 stood at 0.63 µM.

Values taken from paper PMC2668958 (Combinatorial chemistry & high throughput screening, 2008).
